ChEMBL document CHEMBL4376818, “Discovery of Novel Pyrazolo-pyridone DCN1 Inhibitors Controlling Cullin Neddylation” (J Med Chem, 2019)
≈ marks a conversion by molar mass, not a printed value. Calls of active or inactive are those of the source. The rule behind the calls is not given here.

Columns and labels:
[1] = molecular target: DCN1-like protein 1/NEDD8-conjugating enzyme Ubc12 (Homo sapiens, UniProt Q96GG9); experiment: Inhibition of biotinylated DCN1 (unknown origin) - AlexaFluor488 labelled UBE2M (unknown origin) protein-protein interaction after 1 hr by TR-FRET assay
BJ = experiment: Cytotoxicity against human BJ cells assessed as cell growth inhibition after 72 hrs by Celltiter-Glo assay; format: cell-based
Method in brief: (§1)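 Cells were seeded overnight at 37 °C, 5% CO2, at densities validated for logarithmic growth (BJ 1000 cells/well, HCC95 600 cells/well), then treated with ten 3-fold serial dilutions from DMSO stocks for 72 h. […] Fit on a semi-log plot; ≥3 technical and 2 biological replicates.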

HCC95 [2] = experiment: Cytotoxicity against human HCC95 cells overexpressing DCN1 assessed as cell growth inhibition after 72 hrs by Celltiter-Glo assay; format: cell-based; conditions: HCC95, 72 h; method in brief: as §1
HCC95 [3] = experiment: Induction of ROS generation in human HCC95 cells at 30 uM after 5 hrs by H2DCFDA dye based fluorescence assay; format: functional, cell-based
Method in brief: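 HCC95 cells were seeded at 25,000 cells/well and incubated overnight. They were PBS-washed, loaded with DCFDA for 45 min at 37 °C in the dark, washed twice, then exposed to compound in buffer for 5 h at 37 °C in the dark. Fluorescence was read at Ex/Em 485/535 nm.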

[4] = Half life in mouse microsomes at 0.8 uM; format: ADME, Microsome
Method in brief: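 Oxidative metabolic stability in murine liver microsomes, drug at 0.8 µM. Half-life is reported as mean ± SD from at least one independent experiment run in triplicate.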

[5] = Kinetic aqueous solubility of compound at pH 7.4; format: physicochemical; conditions: buffer, read-out: Kinetic_solubility
Method in brief: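 Kinetic aqueous solubility was measured in pH 7.4 buffer. Values are reported as means ± standard deviation from at least one independent experiment run in triplicate.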

[6] = molecular target: DCN1-like protein 2 (Homo sapiens) (UniProt Q6PH85); experiment: Inhibition of DCN2 (unknown origin) assessed as decrease in DCN1-stimulated NEDD8 transfer from UBE2M to CUL2 at 10 uM after 10 sec by pulse-chase assay
[7] = molecular target: T1, DCN1-like protein 3 (Homo sapiens) (UniProt Q8IWE4); experiment: Inhibition of DCN3 (unknown origin) assessed as decrease in DCN1-stimulated NEDD8 transfer from UBE2M to CUL2 at 120 uM after 10 sec by pulse-chase assay
T1 sequence (whole entry): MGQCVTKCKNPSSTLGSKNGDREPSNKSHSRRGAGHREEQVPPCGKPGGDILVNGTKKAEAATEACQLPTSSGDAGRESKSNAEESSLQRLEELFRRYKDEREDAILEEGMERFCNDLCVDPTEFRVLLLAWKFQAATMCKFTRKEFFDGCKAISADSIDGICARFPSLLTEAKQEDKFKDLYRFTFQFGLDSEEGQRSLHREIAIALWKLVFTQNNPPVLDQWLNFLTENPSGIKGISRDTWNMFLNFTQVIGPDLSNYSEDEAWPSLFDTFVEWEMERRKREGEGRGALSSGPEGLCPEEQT

[8] = molecular target: T2, DCN1-like protein 4 (Homo sapiens) (UniProt Q92564); experiment: Inhibition of DCN4 (unknown origin) assessed as decrease in DCN1-stimulated NEDD8 transfer from UBE2M to CUL2 at 60 uM after 10 sec by pulse-chase assay
T2 sequence (whole entry): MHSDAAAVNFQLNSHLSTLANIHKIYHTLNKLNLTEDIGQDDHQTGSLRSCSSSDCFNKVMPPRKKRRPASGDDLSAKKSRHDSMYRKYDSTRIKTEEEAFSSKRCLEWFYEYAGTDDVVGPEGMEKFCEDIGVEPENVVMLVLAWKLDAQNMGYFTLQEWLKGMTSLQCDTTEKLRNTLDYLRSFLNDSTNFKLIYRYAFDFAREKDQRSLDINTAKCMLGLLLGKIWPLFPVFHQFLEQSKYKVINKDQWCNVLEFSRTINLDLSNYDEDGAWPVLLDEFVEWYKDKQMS

[9] = molecular target: T3, DCN1-like protein 5 (Homo sapiens) (UniProt Q9BTE7); experiment: Inhibition of DCN5 (unknown origin) assessed as decrease in DCN1-stimulated NEDD8 transfer from UBE2M to CUL2 at 60 uM after 10 sec by pulse-chase assay
T3 sequence (whole entry): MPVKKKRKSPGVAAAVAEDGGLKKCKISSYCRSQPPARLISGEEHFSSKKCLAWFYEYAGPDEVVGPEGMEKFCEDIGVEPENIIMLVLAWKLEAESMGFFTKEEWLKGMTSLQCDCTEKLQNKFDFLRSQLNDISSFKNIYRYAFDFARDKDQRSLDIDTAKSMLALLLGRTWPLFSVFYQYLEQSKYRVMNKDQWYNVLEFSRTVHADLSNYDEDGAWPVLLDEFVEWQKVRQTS

DCN1-like protein 1/NEDD8-conjugating enzyme Ubc12, sequence (Q96GG9 whole entry): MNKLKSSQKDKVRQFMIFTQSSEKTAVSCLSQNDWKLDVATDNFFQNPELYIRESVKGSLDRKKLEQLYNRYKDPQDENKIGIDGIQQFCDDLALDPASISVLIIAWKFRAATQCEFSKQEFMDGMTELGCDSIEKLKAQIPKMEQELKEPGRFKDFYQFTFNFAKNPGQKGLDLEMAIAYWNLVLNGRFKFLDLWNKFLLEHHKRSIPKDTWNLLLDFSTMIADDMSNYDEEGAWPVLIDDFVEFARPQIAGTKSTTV
DCN1-like protein 1/NEDD8-conjugating enzyme Ubc12, sequence (P61081 whole entry, further chain): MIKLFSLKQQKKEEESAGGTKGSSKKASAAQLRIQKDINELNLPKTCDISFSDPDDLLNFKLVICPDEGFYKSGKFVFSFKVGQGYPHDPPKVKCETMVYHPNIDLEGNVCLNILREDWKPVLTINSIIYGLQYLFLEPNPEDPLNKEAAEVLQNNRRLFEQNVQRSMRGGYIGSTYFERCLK
DCN1-like protein 2 (Homo sapiens), sequence (Q6PH85 whole entry): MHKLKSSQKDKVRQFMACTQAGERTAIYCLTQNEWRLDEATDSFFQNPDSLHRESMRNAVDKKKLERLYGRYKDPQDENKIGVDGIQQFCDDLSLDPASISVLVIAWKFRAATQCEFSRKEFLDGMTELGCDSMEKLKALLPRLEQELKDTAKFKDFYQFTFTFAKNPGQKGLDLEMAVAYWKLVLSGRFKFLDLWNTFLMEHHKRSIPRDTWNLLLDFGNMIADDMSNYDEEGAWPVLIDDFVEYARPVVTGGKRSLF

Compound: Cc1cccc(C(=O)N[C@@H]2C(=O)Nc3c(c(C)nn3-c3ccccc3)[C@@H]2c2ccccc2)c1
- IC50 [1]: 4 µM

Compound: Cc1cccc(C(=O)N[C@@H]2C(=O)Nc3c(c(C)nn3-c3ccccn3)[C@@H]2c2ccc(F)cc2)c1
- IC50 [1]: > 15 µM

Compound: CC(=O)N1C(=O)[C@@H](NC(=O)c2cccc(C)c2)[C@@H](c2ccc(F)cc2)c2c(C)nn(-c3ccccc3)c21
- IC50 [1]: 5.6 µM

Compound: Cc1cccc(C(=O)N[C@H]2C(=O)Nc3c(c(C)nn3-c3ccccc3)[C@@H]2c2ccc(F)cc2)c1 (racemic)
- EC50 (BJ): > 25 µM
- EC50 (HCC95 [2]): > 25 µM
- Activity (HCC95 [3]): inactive

Compound: Cc1ccccc1C(=O)N[C@@H]1C(=O)Nc2c(c(C)nn2-c2ccccc2)[C@@H]1c1ccc(F)cc1
- IC50 [1]: > 15 µM

Compound: Cc1nn(-c2ccccc2)c2c1[C@H](c1ccc(F)cc1)[C@H](NC(=O)c1ccccc1)C(=O)N2
- IC50 [1]: 13 µM

Compound: Cc1cccc(C(=O)N[C@@H]2C(=O)N(C)c3c(c(C)nn3C(C)(C)C)[C@@H]2c2ccc(F)cc2)c1
- IC50 [1]: 2.3 µM

Compound: Cc1nn(-c2ccccc2)c2c1[C@H](c1ccc(F)cc1)[C@H](NC(=O)c1cccc(C(C)(C)C)c1)C(=O)N2
- IC50 [1]: > 15 µM

Compound: CCN1C(=O)[C@@H](NC(=O)c2cccc(C)c2)[C@@H](c2ccc(F)cc2)c2c(C)nn(C3CCCC3)c21
- IC50 [1]: 0.8 µM

Compound: CCn1nc(C)c2c1NC(=O)[C@@H](NC(=O)c1cccc(C)c1)[C@H]2c1ccc(F)cc1 (racemic)
- EC50 (BJ): > 25 µM
- EC50 (HCC95 [2]): > 25 µM
- half-life at 0.8 µM [4]: 36 min
- solubility kinetic [5]: 92.8 µM (≈ 37.7 µg/mL)

Compound: Cc1cccc(C(=O)N[C@@H]2C(=O)Nc3c(c(C)nn3-c3ccccc3)[C@@H]2c2ccc(F)cc2)c1 (racemic)
- IC50 [1]: 1.4 µM
- EC50 (BJ): > 25 µM
- EC50 (HCC95 [2]): > 25 µM
- half-life at 0.8 µM [4]: 66 min
- solubility kinetic [5]: 5.5 µM (≈ 2.5 µg/mL)

Compound: CCOC1=Nc2c(c(C)nn2-c2ccccc2)[C@H](c2ccc(F)cc2)[C@@H]1NC(=O)c1cccc(C)c1
- EC50 (BJ): > 25 µM
- EC50 (HCC95 [2]): > 25 µM

Compound: Cc1cccc(C(=O)N[C@@H]2C(=O)Nc3c(c(C)nn3-c3ccccc3)[C@@H]2c2cccc(F)c2)c1
- IC50 [1]: 7.1 µM

Compound: Cc1ccc(C(=O)N[C@@H]2C(=O)Nc3c(c(C)nn3-c3ccccc3)[C@@H]2c2ccc(F)cc2)cc1
- IC50 [1]: > 15 µM

Compound: Cc1cccc(C(=O)N[C@@H]2C(=O)Nc3c(c(C)nn3C(C)(C)C)[C@@H]2c2ccc(F)cc2)c1
- IC50 [1]: 0.5 µM

Compound: Cc1cncc(C(=O)N[C@@H]2C(=O)Nc3c(c(C)nn3-c3ccccc3)[C@@H]2c2ccc(F)cc2)c1
- IC50 [1]: > 15 µM

Compound: CCC(C)n1nc(C)c2c1NC(=O)[C@@H](NC(=O)c1cccc(C)c1)[C@H]2c1ccc(F)cc1 (stereo in doubt; 22b)
- IC50 [1]: 0.6 µM

Compound: CC(=O)CN1C(=O)[C@@H](NC(=O)c2cccc(C)c2)[C@@H](c2ccc(F)cc2)c2c(C)nn(-c3ccccc3)c21
- IC50 [1]: 7.1 µM

Compound: Cc1cccc(C(=O)N[C@@H]2C(=O)Nc3c(c(C)nn3Cc3ccccc3)[C@@H]2c2ccc(F)cc2)c1
- IC50 [1]: > 15 µM

Compound: Cc1nn(-c2ccccc2)c2c1[C@H](c1ccc(F)cc1)[C@H](NC(=O)c1cccc(I)c1)C(=O)N2
- IC50 [1]: 7.1 µM

Compound: Cc1cccc(C(=O)N[C@@H]2C(=O)Nc3c(c(C)nn3C3CC3)[C@@H]2c2ccc(F)cc2)c1
- IC50 [1]: 2 µM

Compound: CCCN1C(=O)[C@@H](NC(=O)c2cccc(C)c2)[C@@H](c2ccc(F)cc2)c2c1nn(CCC)c2C
- EC50 (BJ): > 25 µM
- EC50 (HCC95 [2]): > 25 µM

Compound: CCCn1nc(C)c2c1N(CC)C(=O)[C@@H](NC(=O)c1cccc(C)c1)[C@H]2c1ccc(F)cc1 (racemic)
- IC50 [1]: 0.2 µM
- EC50 (BJ): > 25 µM
- EC50 (HCC95 [2]): > 25 µM
- half-life at 0.8 µM [4]: < 6 min
- solubility kinetic [5]: 10.9 µM (≈ 4.89 µg/mL)

Compound: CCCCN1CCC(N(Cc2ccccc2)C(=O)Nc2ccc(Cl)c(Cl)c2)CC1
- Activity (HCC95 [3]): inactive

Compound: CCN1C(=O)[C@@H](NC(=O)c2cccc(C)c2)[C@@H](c2ccc(F)cc2)c2c(C)nn(-c3ccccc3)c21 (relative stereo)
- EC50 (BJ): > 25 µM
- EC50 (HCC95 [2]): > 25 µM
- inhibition [6]: Active
- inhibition [7]: inactive
- inhibition [8]: inactive
- inhibition [9]: inactive
- Activity (HCC95 [3]): inactive

Compound: Cc1ccc([C@H]2c3c(C)nn(-c4ccccc4)c3NC(=O)[C@H]2NC(=O)c2cccc(C)c2)cc1 (relative stereo)
- IC50 [1]: 5.1 µM
- EC50 (BJ): > 25 µM
- EC50 (HCC95 [2]): > 25 µM
- half-life at 0.8 µM [4]: 18 min
- solubility kinetic [5]: 1.1 µM (≈ 0.496 µg/mL)

Compound: Cc1cccc(C(=O)N[C@@H]2C(=O)Nc3c(c(C)nn3C3CCCC3)[C@@H]2c2ccc(F)cc2)c1 (racemic)
- IC50 [1]: 0.3 µM
- EC50 (BJ): > 25 µM
- EC50 (HCC95 [2]): > 25 µM
- half-life at 0.8 µM [4]: 30 min
- solubility kinetic [5]: 17.1 µM (≈ 7.64 µg/mL)

Compound: Cc1cccc(C(=O)N[C@@H]2C(=O)N(C(C)C)c3c(c(C)nn3-c3ccccc3)[C@@H]2c2ccc(F)cc2)c1
- IC50 [1]: 4.1 µM

Compound: Cc1cccc(C(=O)N[C@@H]2C(=O)Nc3c(c(C)nn3-c3ccccc3)[C@@H]2c2ccc(F)nc2)c1
- IC50 [1]: 3.5 µM

Compound: Cc1cccc(C(=O)N[C@@H]2C(=O)Nc3n[nH]c(C)c3[C@@H]2c2ccc(F)cc2)c1
- IC50 [1]: > 15 µM

Compound: CCCn1nc(C)c2c1NC(=O)[C@@H](NC(=O)c1cccc(C)c1)[C@H]2c1ccc(F)cc1
- IC50 [1]: 1.2 µM

Compound: CCC[C@H]1c2c(C)nn(-c3ccccc3)c2NC(=O)[C@H]1NC(=O)c1cccc(C)c1
- IC50 [1]: 3.1 µM

Compound: Cc1nn(-c2ccccc2)c2c1[C@H](c1ccc(F)cc1)[C@H](NC(=O)c1ccc(Cl)c(Cl)c1)C(=O)N2
- IC50 [1]: > 15 µM

Compound: Cc1cccc(C(=O)N[C@@H]2C(=O)Nc3c(c(C)nn3-c3ccccc3)[C@@H]2Cc2ccccc2)c1
- IC50 [1]: 3 µM

Compound: CCC(C)n1nc(C)c2c1NC(=O)[C@@H](NC(=O)c1cccc(C)c1)[C@H]2c1ccc(F)cc1 (stereo in doubt; 22a)
- IC50 [1]: 0.7 µM

Compound: Cc1cccc(C(=O)N[C@@H]2C(=O)Nc3c(c(C)nn3-c3ccccc3)[C@@H]2C2CCCCC2)c1
- IC50 [1]: 1.3 µM

Compound: Cc1cccc(C(=O)N[C@@H]2C(=O)Nc3c(c(C)nn3-c3ccccc3)[C@@H]2c2cccnc2)c1
- IC50 [1]: > 15 µM

Compound: CCN1C(=O)[C@@H](NC(=O)c2cccc(C)c2)[C@@H](c2ccc(F)cc2)c2c(C)nn(C3CC3)c21 (racemic)
- IC50 [1]: 0.2 µM
- EC50 (BJ): > 25 µM
- EC50 (HCC95 [2]): > 25 µM
- half-life at 0.8 µM [4]: < 6 min
- solubility kinetic [5]: 46.1 µM (≈ 20.6 µg/mL)
